In ChEMBL document CHEMBL2146377, “Rational design of 4-aryl-1,2,3-triazoles for indoleamine 2,3-dioxygenase 1 inhibition” (J Med Chem, 2012):
Active and inactive are the calls of the source. The rule behind the calls is not given here.

Legend:
[1] = biological target: T1, Indoleamine 2,3-dioxygenase 1 (Homo sapiens, UniProt P14902); details: at 1 mM
Target sequence in this assay (P14902 whole entry, looked up): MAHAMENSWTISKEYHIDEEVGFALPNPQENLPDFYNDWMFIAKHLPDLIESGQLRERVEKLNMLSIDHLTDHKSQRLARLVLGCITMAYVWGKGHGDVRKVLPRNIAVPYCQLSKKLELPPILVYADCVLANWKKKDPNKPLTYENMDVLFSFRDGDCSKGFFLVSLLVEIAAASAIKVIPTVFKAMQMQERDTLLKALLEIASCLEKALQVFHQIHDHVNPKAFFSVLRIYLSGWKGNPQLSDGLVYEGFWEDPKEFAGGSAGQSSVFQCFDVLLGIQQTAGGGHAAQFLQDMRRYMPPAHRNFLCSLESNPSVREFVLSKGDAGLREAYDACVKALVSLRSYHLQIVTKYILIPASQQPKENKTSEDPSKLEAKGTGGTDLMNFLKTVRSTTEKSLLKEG

[2] = biological target: T1, Indoleamine 2,3-dioxygenase 1; test: Inhibition of human IDO1 transfected in HEK293 clone 6 cells by HPLC analysis; format: cell-based
Target sequence in this assay (P14902 whole entry, looked up): as above

HepG2 = test: Cytotoxicity against human HepG2 cells after 24 hrs by MTS-PMS assay; format: functional; details: HepG2, 24 h, read-out: LD50 (the source's name)
Summary of the method: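 Hep G2 cells (2 × 10⁴ per well) in IMDM with 10% FCS exposed to compound titrated 0.001–100 μM for 24 h at 37 °C; living cells counted by MTS/PMS assay; LD₅₀ reported as mean of at least two independent assays with standard deviation.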

[3] = biological target: Indoleamine 2,3-dioxygenase 1 (Mus musculus, UniProt P28776); test: Inhibition of mouse IDO1 in P815 clone 6 cells by HPLC analysis; format: cell-based
Summary of the method: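 Murine mastocytoma P815 stably transfected cells were used: P815-mIDO1 clone 6 for mouse IDO1 and P815B-hIDO1 clone 6 for human IDO1. Cells with inhibitor were incubated at 37 °C until under 50% of tryptophan was consumed, as tracked in control wells by pDMAB absorbance at 480 nm. Supernatant was TCA-precipitated, and tryptophan and kynurenine were quantified by C18 HPLC. Values are the mean of ≥2 independent assays.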

[4] = biological target: Tryptophan 2,3-dioxygenase (Mus musculus, UniProt P48776); test: Inhibition of mouse TDO in P815 clone 12 cells by HPLC analysis; format: cell-based
[5] = biological target: T1, Indoleamine 2,3-dioxygenase 1; test: Inhibition of human IDO1 transfected in mouse P815B clone-6 cells by HPLC analysis; format: cell-based
Target sequence in this assay (P14902 whole entry): as the sequence (P14902 whole entry, looked up) above

[6] = biological target: Tryptophan 2,3-dioxygenase (Homo sapiens, UniProt P48775); test: Inhibition of human TDO transfected in mouse P815B clone 19 cells by HPLC analysis; format: cell-based
[7] = biological target: T1, Indoleamine 2,3-dioxygenase 1; test: Inhibition of human recombinant N-terminal His-tagged IDO1 (Ala2 to Gly403) overexpressed in Escherichia coli BL21 at pH 6.5 after 60 mins by HPLC analysis
Target sequence in this assay (P14902 whole entry): as the sequence (P14902 whole entry, looked up) above

physchem = details: pH 2

Sequence of Indoleamine 2,3-dioxygenase 1 (Mus musculus, UniProt P28776) (P28776 whole entry): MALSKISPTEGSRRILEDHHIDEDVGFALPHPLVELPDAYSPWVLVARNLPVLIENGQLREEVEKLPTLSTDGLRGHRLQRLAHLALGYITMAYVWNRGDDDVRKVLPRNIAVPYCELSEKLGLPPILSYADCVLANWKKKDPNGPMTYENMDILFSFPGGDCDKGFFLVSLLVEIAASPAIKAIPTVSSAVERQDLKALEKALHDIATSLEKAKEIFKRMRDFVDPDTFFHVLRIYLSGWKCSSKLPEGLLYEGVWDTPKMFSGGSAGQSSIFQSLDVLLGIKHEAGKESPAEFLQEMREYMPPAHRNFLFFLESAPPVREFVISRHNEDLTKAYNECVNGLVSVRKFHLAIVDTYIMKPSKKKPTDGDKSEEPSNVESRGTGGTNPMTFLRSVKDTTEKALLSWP
Sequence of Tryptophan 2,3-dioxygenase (Mus musculus, UniProt P48776) (P48776 whole entry): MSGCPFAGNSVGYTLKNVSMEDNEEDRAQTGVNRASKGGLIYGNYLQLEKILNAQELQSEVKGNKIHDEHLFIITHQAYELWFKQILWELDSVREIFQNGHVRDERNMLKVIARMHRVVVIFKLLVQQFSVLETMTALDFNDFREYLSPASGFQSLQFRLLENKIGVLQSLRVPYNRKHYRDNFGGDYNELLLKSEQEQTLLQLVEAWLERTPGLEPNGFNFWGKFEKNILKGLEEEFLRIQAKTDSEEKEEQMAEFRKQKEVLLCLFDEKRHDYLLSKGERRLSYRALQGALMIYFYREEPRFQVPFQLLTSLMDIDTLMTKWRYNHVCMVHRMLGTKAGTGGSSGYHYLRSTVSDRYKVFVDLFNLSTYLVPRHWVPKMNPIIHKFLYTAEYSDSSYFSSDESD
Sequence of Tryptophan 2,3-dioxygenase (Homo sapiens, UniProt P48775) (P48775 whole entry): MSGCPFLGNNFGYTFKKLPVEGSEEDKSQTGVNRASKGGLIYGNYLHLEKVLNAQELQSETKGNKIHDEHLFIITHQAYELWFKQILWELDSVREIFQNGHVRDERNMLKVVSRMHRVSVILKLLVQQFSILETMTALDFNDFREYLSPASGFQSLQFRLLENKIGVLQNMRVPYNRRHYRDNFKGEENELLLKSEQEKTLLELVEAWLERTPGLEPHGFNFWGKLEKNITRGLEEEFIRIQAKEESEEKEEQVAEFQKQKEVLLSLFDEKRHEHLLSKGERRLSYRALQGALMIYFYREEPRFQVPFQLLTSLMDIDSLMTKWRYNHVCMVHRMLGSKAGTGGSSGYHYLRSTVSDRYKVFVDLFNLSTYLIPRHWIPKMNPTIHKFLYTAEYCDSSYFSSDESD

CCn1cc(-c2ccccc2)nn1
inhibition [1]: inactive

Cc1cccc(-c2cnnn2-c2ccccc2)c1
inhibition [1]: inactive

Cn1ncc(-c2ccccc2)n1
inhibition [1]: inactive

C1=C(c2c[nH]nn2)CCCC1
inhibition [1]: inactive

Nc1ccccc1-c1c[nH]nn1
inhibition [2]: Active | CC50 (HepG2): > 100 µM | IC50 [3]: 1.7 µM | IC50 [4]: > 100 µM | IC50 [5]: > 100 µM | IC50 [6]: > 100 µM | IC50 [7]: 60 µM

NCCc1ccccc1-c1c[nH]nn1
inhibition [1]: inactive

c1c[nH]cn1 [IMIDAZOLE]
pKa (physchem): 14.5

c1ccc(SCc2c[nH]nn2)cc1
inhibition [1]: inactive

Fc1ccc(-c2cnnn2-c2ccccc2)cc1
inhibition [1]: inactive

Cc1c(Cl)cccc1-c1c[nH]nn1
IC50 [7]: 72 µM

Cc1cccc(NC(=O)C(F)(F)F)c1-c1c[nH]nn1
IC50 [7]: 3000 µM

CCc1ccccc1-c1c[nH]nn1
inhibition [2]: Active | CC50 (HepG2): > 100 µM | IC50 [3]: 13 µM | IC50 [4]: > 100 µM | IC50 [5]: > 100 µM | IC50 [6]: > 100 µM | IC50 [7]: 230 µM

CCn1nncc1-c1ccccc1
inhibition [1]: inactive

Oc1cccc(-c2c[nH]nn2)c1
inhibition [2]: Active | CC50 (HepG2): > 100 µM | IC50 [3]: 1.3 µM | IC50 [4]: > 100 µM | IC50 [5]: > 100 µM | IC50 [6]: > 100 µM | IC50 [7]: 310 µM

Oc1ccccc1-c1c[nH]nn1
inhibition [2]: Active | CC50 (HepG2): > 100 µM | IC50 [3]: 0.022 µM | IC50 [4]: > 100 µM | IC50 [5]: 1.7 µM | IC50 [6]: > 100 µM | IC50 [7]: 15 µM

c1ccc2[nH]nnc2c1
inhibition [1]: inactive

c1cc(-c2ccncc2)ccn1
inhibition [1]: inactive

FC(F)(F)c1ccccc1-c1c[nH]nn1
inhibition [2]: Active | CC50 (HepG2): > 100 µM | IC50 [3]: 20 µM | IC50 [4]: > 100 µM | IC50 [5]: > 100 µM | IC50 [6]: > 100 µM | IC50 [7]: 650 µM

Cc1ccccc1-c1c[nH]nn1
inhibition [2]: Active | CC50 (HepG2): > 100 µM | IC50 [3]: 1.7 µM | IC50 [4]: > 100 µM | IC50 [5]: > 100 µM | IC50 [6]: > 100 µM | IC50 [7]: 39 µM

c1ccc(-c2ccncn2)cc1
inhibition [1]: inactive

Brc1cc(-c2c[nH]nn2)ccn1
inhibition [2]: Active | CC50 (HepG2): > 100 µM | IC50 [3]: 0.05 µM | IC50 [4]: > 100 µM | IC50 [5]: 2.9 µM | IC50 [6]: > 100 µM | IC50 [7]: 3.3 µM

Brc1ccccc1-c1cnn[nH]1
inhibition [2]: Active | CC50 (HepG2): > 100 µM

Cn1nncc1-c1cccc(Cl)c1
inhibition [1]: inactive

Cn1cc(-c2ccccc2)nn1
inhibition [1]: inactive

c1cncc(-c2c[nH]nn2)c1
pKa (physchem): 8.14 | IC50 [7]: 1000 µM

Cc1cccc(-c2c[nH]nn2)c1
inhibition [2]: Active | CC50 (HepG2): > 100 µM | IC50 [3]: 0.12 µM | IC50 [4]: > 100 µM | IC50 [5]: 7 µM | IC50 [6]: > 100 µM | IC50 [7]: 22 µM

O=Cc1ccccc1-c1c[nH]nn1
IC50 [7]: 1300 µM

Nc1nonc1/C(=N/O)Nc1ccc(F)c(Cl)c1
inhibition [2]: Active | CC50 (HepG2): > 100 µM

c1ccc(Cc2c[nH]nn2)cc1
inhibition [1]: inactive

Nc1cccc(-c2c[nH]nn2)c1
inhibition [2]: Active | CC50 (HepG2): > 100 µM | IC50 [3]: 4 µM | IC50 [4]: > 100 µM | IC50 [5]: > 100 µM | IC50 [6]: > 100 µM | IC50 [7]: 1500 µM

Cn1nncc1-c1ccccc1
inhibition [1]: inactive

Fc1ccc(-c2cnn[nH]2)cc1
inhibition [2]: Active | CC50 (HepG2): > 100 µM

c1nnn[nH]1 [TETRAZOLE]
pKa (physchem): 4.79

Oc1ccccc1-c1ccno1
inhibition [1]: inactive

N#Cc1cccc(-c2c[nH]nn2)c1
inhibition [2]: Active | CC50 (HepG2): > 100 µM | IC50 [3]: 0.029 µM | IC50 [4]: > 100 µM | IC50 [5]: 2.9 µM | IC50 [6]: > 100 µM | IC50 [7]: 2.8 µM

Cc1cccc(N)c1-c1c[nH]nn1
IC50 [7]: 1200 µM

Fc1ccc2c(/C=C/c3nnn[nH]3)c[nH]c2c1
inhibition [2]: Active | CC50 (HepG2): > 100 µM | IC50 [3]: > 100 µM | IC50 [4]: 17 µM

FC(F)(F)c1cc(-c2c[nH]nn2)ccn1
inhibition [2]: Active | CC50 (HepG2): > 100 µM | IC50 [3]: 0.34 µM | IC50 [4]: > 100 µM | IC50 [5]: 56 µM | IC50 [6]: > 100 µM | IC50 [7]: 15 µM

FC(F)(F)c1cccc(-c2c[nH]nn2)c1
inhibition [2]: Active | CC50 (HepG2): > 100 µM | IC50 [3]: 0.07 µM | IC50 [4]: > 100 µM | IC50 [5]: 9 µM | IC50 [6]: > 100 µM | IC50 [7]: 6 µM

CCn1ncc(-c2ccccc2)n1
inhibition [1]: inactive

Fc1ccc(-c2c[nH]nn2)cc1
IC50 [3]: 2.1 µM | IC50 [4]: > 100 µM | IC50 [5]: > 100 µM | IC50 [6]: > 100 µM | IC50 [7]: 190 µM

Nc1nonc1C(=NO)Nc1ccc(F)c(Cl)c1
IC50 [4]: 60 µM | IC50 [6]: 70 µM

O=[N+]([O-])c1cccc(-c2c[nH]nn2)c1
inhibition [2]: Active | CC50 (HepG2): > 100 µM | IC50 [3]: 0.11 µM | IC50 [4]: > 100 µM | IC50 [5]: 24 µM | IC50 [6]: > 100 µM | IC50 [7]: 15 µM

c1cc(-c2c[nH]cn2)ccn1
IC50 [7]: 1800 µM

Cc1ccc(N)cc1-c1c[nH]nn1
IC50 [7]: 3200 µM

Oc1ccc(Cl)cc1-c1c[nH]nn1
inhibition [2]: Active | CC50 (HepG2): > 100 µM | IC50 [3]: 0.002 µM | IC50 [4]: > 100 µM | IC50 [6]: > 100 µM

Fc1ccccc1-c1c[nH]nn1
inhibition [2]: Active | CC50 (HepG2): > 100 µM | IC50 [3]: 0.63 µM | IC50 [4]: > 100 µM | IC50 [5]: 70 µM | IC50 [6]: > 100 µM | IC50 [7]: 80 µM

Brc1ccccc1-c1c[nH]nn1
IC50 [3]: 0.034 µM | IC50 [4]: > 100 µM | IC50 [5]: 2.6 µM | IC50 [6]: > 100 µM | IC50 [7]: 6.4 µM

Cc1ccc(Cl)cc1-c1c[nH]nn1
inhibition [2]: Active | CC50 (HepG2): > 100 µM | IC50 [3]: 0.12 µM | IC50 [4]: > 100 µM | IC50 [5]: 14 µM | IC50 [6]: > 100 µM | IC50 [7]: 4.3 µM

c1ccc(-c2cnnn2-c2ccccc2)cc1
inhibition [1]: inactive

CCCCn1cc(-c2ccccc2)nn1
inhibition [1]: inactive

Clc1cccc(-c2cnnn2-c2ccccc2)c1
inhibition [1]: inactive

CCCCn1nncc1-c1ccccc1
inhibition [1]: inactive

Clc1ccccc1-c1cnn[nH]1
inhibition [2]: Active | CC50 (HepG2): > 100 µM

FC(F)(F)c1ccc(-c2c[nH]nn2)cc1
IC50 [7]: 2300 µM

CNc1ccccc1-c1c[nH]nn1
IC50 [7]: 1800 µM

CCc1cccc(-c2c[nH]nn2)c1
inhibition [2]: Active | CC50 (HepG2): > 100 µM | IC50 [3]: 0.03 µM | IC50 [4]: > 100 µM | IC50 [5]: 1.1 µM | IC50 [6]: > 100 µM | IC50 [7]: 13 µM

c1ccc(-c2ccncc2)cc1
inhibition [1]: inactive

Cc1ccc(-c2c[nH]nn2)cc1
IC50 [7]: 1000 µM

COc1ccccc1-c1cnnn1-c1ccccc1
inhibition [1]: inactive

Cn1cc(-c2cccc(Cl)c2)nn1
inhibition [1]: inactive

Cc1ccc2[nH]nnc2c1
inhibition [1]: inactive

Brc1cccc(-c2c[nH]nn2)c1
inhibition [2]: Active | CC50 (HepG2): > 100 µM | IC50 [3]: 0.023 µM | IC50 [4]: > 100 µM | IC50 [5]: 0.94 µM | IC50 [6]: > 100 µM | IC50 [7]: 2 µM

c1ccc(Cn2nncc2-c2ccccc2)cc1
inhibition [1]: inactive

O=C(O)CCc1ccccc1-c1c[nH]nn1
inhibition [1]: inactive

c1ccc(Cn2cc(-c3ccccc3)nn2)cc1
inhibition [1]: inactive
